From ChEMBL document CHEMBL1139975, “Cyclic benzamidines as orally efficacious NR2B-selective NMDA receptor antagonists” (Bioorg Med Chem Lett, 2007)

Columns and labels:
[1] = biological target: T1, Glutamate receptor ionotropic, NMDA 2B (Homo sapiens, UniProt Q05586+Q13224); test: Binding affinity to NMDA NR2B receptor
[2] = biological target: T1, Glutamate receptor ionotropic, NMDA 2B; test: Antagonist activity at NMDA NR2B receptor assessed as calcium flux; type: functional
[3] = Cmax in rat at 2 mg/kg, iv and 10 mg/kg, po; type: ADME, organism-based; conditions: in vivo
Method in brief: (§1)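 Rats were dosed 2 mg/kg iv and 10 mg/kg po in separate arms. Plasma Cmax, plasma half-life, clearance and oral bioavailability were derived from these two dosings.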

[4] = Oral bioavailability in rat at 10 mg/kg; type: ADME, organism-based; conditions: in vivo; method in brief: as §1
[5] = Half life in rat at 2 mg/kg, iv and 10 mg/kg, po; type: ADME, organism-based; conditions: in vivo; method in brief: as §1
[6] = Clearance in rat at 2 mg/kg, iv and 10 mg/kg, po; type: ADME, organism-based; conditions: in vivo; method in brief: as §1
Rattus norvegicus = test: Reduction in hyperalgesic response in po dosed carrageenan-induced hyperalgesia rat model; type: functional
Method in brief: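 Carrageenan was used to induce hyperalgesia in rats, and test compound was given orally. Behavioral responses to noxious stimuli were scored, and the hyperalgesic response was expressed as % reduction versus control. ED50 was derived from oral dosing.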

T1 sequence (Q13224 whole entry, one chain of several): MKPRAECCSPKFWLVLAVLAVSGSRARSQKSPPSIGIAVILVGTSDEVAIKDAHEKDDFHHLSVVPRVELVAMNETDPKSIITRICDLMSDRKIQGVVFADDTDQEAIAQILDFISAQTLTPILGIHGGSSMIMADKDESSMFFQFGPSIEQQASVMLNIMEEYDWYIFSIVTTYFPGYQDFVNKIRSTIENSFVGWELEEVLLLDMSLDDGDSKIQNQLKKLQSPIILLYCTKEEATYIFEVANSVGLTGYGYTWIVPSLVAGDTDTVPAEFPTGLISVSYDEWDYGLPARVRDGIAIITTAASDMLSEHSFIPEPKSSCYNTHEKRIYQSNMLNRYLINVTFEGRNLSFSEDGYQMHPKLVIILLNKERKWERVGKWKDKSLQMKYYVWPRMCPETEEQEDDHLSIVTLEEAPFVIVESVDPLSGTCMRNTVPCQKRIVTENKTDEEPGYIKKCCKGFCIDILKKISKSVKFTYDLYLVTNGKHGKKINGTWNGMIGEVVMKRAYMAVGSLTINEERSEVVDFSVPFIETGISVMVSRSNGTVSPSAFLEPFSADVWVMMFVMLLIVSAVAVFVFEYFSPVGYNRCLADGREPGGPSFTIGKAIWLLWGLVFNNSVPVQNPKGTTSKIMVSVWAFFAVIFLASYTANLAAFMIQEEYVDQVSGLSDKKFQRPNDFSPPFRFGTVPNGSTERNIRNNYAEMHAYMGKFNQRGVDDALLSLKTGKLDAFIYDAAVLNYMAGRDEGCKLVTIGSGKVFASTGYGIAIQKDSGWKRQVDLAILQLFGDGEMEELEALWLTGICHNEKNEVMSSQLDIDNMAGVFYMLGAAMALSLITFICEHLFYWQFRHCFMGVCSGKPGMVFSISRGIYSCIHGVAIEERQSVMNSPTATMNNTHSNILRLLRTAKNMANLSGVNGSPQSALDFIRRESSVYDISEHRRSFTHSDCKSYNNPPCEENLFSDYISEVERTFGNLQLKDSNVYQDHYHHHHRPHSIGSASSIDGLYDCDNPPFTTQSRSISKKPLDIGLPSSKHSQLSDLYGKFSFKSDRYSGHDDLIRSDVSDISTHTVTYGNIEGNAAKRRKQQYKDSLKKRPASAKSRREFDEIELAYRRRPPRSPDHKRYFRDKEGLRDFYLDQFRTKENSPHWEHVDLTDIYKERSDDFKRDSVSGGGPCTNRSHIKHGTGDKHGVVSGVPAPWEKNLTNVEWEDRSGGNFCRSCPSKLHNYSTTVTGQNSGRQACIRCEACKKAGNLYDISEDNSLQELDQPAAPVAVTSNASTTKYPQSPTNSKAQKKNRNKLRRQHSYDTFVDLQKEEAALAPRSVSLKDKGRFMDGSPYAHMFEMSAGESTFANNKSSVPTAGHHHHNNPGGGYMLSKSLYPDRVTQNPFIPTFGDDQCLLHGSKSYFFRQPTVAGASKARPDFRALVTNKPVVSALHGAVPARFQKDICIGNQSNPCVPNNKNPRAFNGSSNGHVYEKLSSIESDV

| Compound | Ki [1] | IC50 [2] | further results |
| --- | --- | --- | --- |
| FC(F)(F)Oc1ccc(C2=NC(c3cccc(Cl)c3)CN2)cc1Cl (configuration not stated) | 0.066 µM | 0.266 µM |  |
| OC1CN=C(c2ccc(OC(F)(F)F)cc2)NC1c1ccccc1 (configuration not stated) | 7.35 µM |  |  |
| FC(F)(F)Oc1ccc(C2=NC(c3cccc(Cl)c3)CN2)cc1 (configuration not stated) | 0.296 µM | 1.98 µM |  |
| FC(F)(F)Oc1ccc(C2=NCC(c3ccccc3OC(F)(F)F)N2)cc1Cl (configuration not stated) | 0.505 µM | 3.48 µM |  |
| COc1ccccc1C1CN=C(c2ccc(OC(F)(F)F)c(Cl)c2)N1 (configuration not stated) | 0.075 µM | 0.108 µM |  |
| FC(F)(F)Oc1ccc(C2=NCC(c3ccccc3C(F)(F)F)N2)cc1Cl (configuration not stated) | 0.353 µM | 1.27 µM |  |
| FC(F)(F)Oc1ccc(C2=NC(c3cc(Cl)cc(Cl)c3)CN2)cc1Cl (configuration not stated) | 0.223 µM | 3.67 µM |  |
| FC(F)(F)Oc1ccc(C2=NCCCC(c3ccccc3)N2)cc1 (configuration not stated) | 4.2 µM |  |  |

The next lines start with results.

| Ki [1] | IC50 [2] | Compound | further results |
| --- | --- | --- | --- |
| 0.0022 µM | 0.012 µM | N=C1c2ccc(OC(F)(F)F)cc2CN1Cc1cccc2ccoc12 |  |
| 0.002 µM | 0.039 µM | Cc1cc(C)cc(CN2Cc3cc(OC(F)(F)F)ccc3C2=N)c1 |  |
| 0.008 µM | 0.049 µM | N=C1c2ccc(OC(F)(F)F)cc2CN1Cc1cccc(Cl)c1 |  |
| 0.0036 µM | 0.0059 µM | COc1ccccc1CN1Cc2cc(OC(F)(F)F)ccc2C1=N | Cmax [3]: 215 nM; bioavailability [4]: 5%; half-life [5]: 2 h; clearance [6]: 66 mL/min/kg; ED50 (Rattus norvegicus): 20 mg/kg |
